Columns and labels:
Beta-secretase 1 [1] = target: T1, Beta-secretase 1 (Homo sapiens, UniProt P56817); experiment: Inhibition of BACE1 (unknown origin) at 10 uM pre-incubated for 10 mins before addition of fluorescent substrate HiLyte FluorTM 488-Glu-Val-Asn-Leu-Asp-Ala-Glu-Phe-Lys and measured over 30 mins
How it was run: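 BACE1 (1 µg/mL) preincubated with inhibitor at 10 µM, 10 min, 25 °C, then reaction started by adding the internally quenched substrate (QXL 520 quencher). Fluorescence (ex 490/em 520 nm) read over 30 min at 25 °C. Percent inhibition = (1−Vs/Vo)×100 from initial velocities with and without inhibitor.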

Beta-secretase 1 [2] = target: T1, Beta-secretase 1; experiment: Inhibition of BACE1 (unknown origin) pre-incubated for 10 mins before addition of fluorescent substrate HiLyte FluorTM 488-Glu-Val-Asn-Leu-Asp-Ala-Glu-Phe-Lys and measured over 30 mins
How it was run: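 Kit-based fluorometric BACE1 assay. Enzyme at 1 µg/mL, preincubated 10 min at 25 °C with inhibitor across 0.003–30 µM before substrate (QXL 520-quenched) addition. Initial velocities taken from ex 490/em 520 nm fluorescence over 30 min at 25 °C. IC50 from the dose-response, run in triplicate in three independent experiments, given as mean ± SD.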

T1 sequence (P56817 whole entry): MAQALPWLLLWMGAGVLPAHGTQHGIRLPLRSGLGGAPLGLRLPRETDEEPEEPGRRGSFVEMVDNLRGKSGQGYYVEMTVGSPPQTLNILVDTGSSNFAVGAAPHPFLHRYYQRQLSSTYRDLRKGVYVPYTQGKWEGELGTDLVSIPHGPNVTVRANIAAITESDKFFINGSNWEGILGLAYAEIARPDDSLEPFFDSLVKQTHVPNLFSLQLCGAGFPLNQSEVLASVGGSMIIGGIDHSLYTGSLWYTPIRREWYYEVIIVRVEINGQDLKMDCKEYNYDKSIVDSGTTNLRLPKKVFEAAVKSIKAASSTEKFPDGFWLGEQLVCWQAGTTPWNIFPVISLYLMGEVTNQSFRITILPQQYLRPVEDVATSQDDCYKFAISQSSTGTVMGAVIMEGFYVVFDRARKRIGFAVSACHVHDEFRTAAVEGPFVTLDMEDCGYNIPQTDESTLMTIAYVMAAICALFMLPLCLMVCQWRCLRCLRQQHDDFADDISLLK

Compound | inhibition (Beta-secretase 1 [1]) [%] | IC50 (Beta-secretase 1 [2]) [nM]
O=C([C@@H]1O[C@@]2(c3ccccc3)CN(Cc3ccccc3)C(=O)[C@@H]1O2)N1CCOCC1 | 0 | –
C#CCNC(=O)[C@@H]1O[C@H]2CN(Cc3ccccc3)C[C@@H]1O2 | 0 | –
COC(=O)[C@H](c1ccccc1)N1C[C@@H]2O[C@@H](C(=O)N3CCCCC3)[C@@H](O2)C1=O | 0 | –
O=C([C@@H]1O[C@@H]2O[C@H]1C(=O)N(Cc1ccccc1)[C@H]2Cc1ccccc1)N1CCCCC1 | 15 | –
CC(C)C[C@@H](CO)NC(=O)[C@H]1O[C@@H]2CN(Cc3ccccc3)C(=O)[C@H]1O2 | 0 | –
COC(=O)[C@H](CC(C)C)N1C[C@@H]2O[C@@H](C(=O)N3CCCCC3)[C@@H](O2)C1=O | 46 | –
O=C([C@H]1O[C@H]2O[C@@H]1C(=S)N(Cc1ccccc1)[C@@H]2Cc1ccccc1)N1CCOCC1 | 32 | –
CC(C)C[C@H](CO)NC(=O)[C@H]1O[C@@H]2CN(Cc3ccccc3)C(=O)[C@H]1O2 | 0 | –
O=C(NC1CCCCC1)[C@@H]1O[C@@]2(c3ccccc3)CN(C(c3ccccc3)c3ccccc3)C(=O)[C@@H]1O2 | 0 | –

The next lines start with the values.

inhibition (Beta-secretase 1 [1]) [%] | IC50 (Beta-secretase 1 [2]) [nM] | Compound
0 | – | O=C([C@@H]1O[C@@H]2O[C@H]1C(=S)N(Cc1ccccc1)[C@H]2Cc1ccccc1)N1CCOCC1
29 | – | C#CCNC(=O)[C@@H]1O[C@@H]2O[C@H]1C(=O)N(Cc1ccccc1)[C@H]2Cc1ccccc1
61 | 2600 | COC(=O)[C@@H]1O[C@@H]2O[C@H]1C(=S)N(Cc1ccccc1)[C@H]2Cc1ccccc1
0 | – | CC(C)C[C@H](CO)NC(=O)[C@@H]1O[C@H]2CN(Cc3ccccc3)C(=O)[C@@H]1O2
5 | – | CCOC(=O)N1CCN(C(=O)[C@H]2O[C@H]3O[C@@H]2C(=S)N(Cc2ccccc2)[C@@H]3Cc2ccccc2)CC1
16 | – | CCOC(=O)N1CCN(C(=O)[C@@H]2O[C@@H]3O[C@H]2C(=S)N(Cc2ccccc2)[C@H]3Cc2ccccc2)CC1
10 | – | O=C([C@@H]1O[C@H]2CN(Cc3ccccc3)C(=S)[C@@H]1O2)N1CCOCC1
36 | – | O=C([C@@H]1O[C@H]2CN(Cc3ccccc3)C(=O)[C@@H]1O2)N1CCCCC1
8 | – | CC(C)C[C@@H](CO)NC(=O)[C@@H]1O[C@H]2CN(Cc3ccccc3)C(=O)[C@@H]1O2
16 | – | COC(=O)[C@@H]1O[C@H]2CN(Cc3ccccc3)C(=S)[C@@H]1O2
9 | – | COC(=O)[C@H]1O[C@H]2O[C@@H]1C(=S)N(Cc1ccccc1)[C@@H]2Cc1ccccc1
0 | – | CCOC(=O)N1CCN(C(=O)[C@@H]2O[C@H]3CN(Cc4ccccc4)C(=S)[C@@H]2O3)CC1

Source: ChEMBL document CHEMBL4043083, “Design and synthesis of bicyclic acetals as Beta Secretase (BACE1) inhibitors” (Bioorg Med Chem, 2017)
